Measurements published in ChEMBL document CHEMBL4152188, “Design, synthesis and biological evaluation of C(4) substituted monobactams as antibacterial agents against multidrug-resistant Gram-negative bacteria” (Eur J Med Chem, 2018).
Values after ≈ are worked out from the molar mass of the structure shown. Each block holds one compound with its values, some of them ahead of it.

Tests used:
Type in all cases: functional
[1] = test system: Escherichia coli; experiment: Antibacterial activity against extended-spectrum beta-lactamase producing Escherichia coli isolate 212648 after 18 hrs by CLSI broth microdilution method; conditions: isolate 212648, 18 h
[2] = test system: Escherichia coli; experiment: Antibacterial activity against Escherichia coli isolate 210737 after 18 hrs by CLSI broth microdilution method; conditions: isolate 210737, 18 h
[3] = test system: Escherichia coli; experiment: Antibacterial activity against extended-spectrum beta-lactamase producing Escherichia coli isolate 208687 after 18 hrs by CLSI broth microdilution method; conditions: isolate 208687, 18 h
[4] = test system: Escherichia coli; experiment: Antibacterial activity against extended-spectrum beta-lactamase producing Escherichia coli isolate 209285 after 18 hrs by CLSI broth microdilution method; conditions: isolate 209285, 18 h
[5] = test system: Escherichia coli; experiment: Antibacterial activity against extended-spectrum beta-lactamase producing Escherichia coli isolate 106342 after 18 hrs by CLSI broth microdilution method; conditions: isolate 106342, 18 h
[6] = test system: Klebsiella pneumoniae; experiment: Antibacterial activity against KPC-2 producing Klebsiella pneumoniae isolate 212232 after 18 hrs by CLSI broth microdilution method; conditions: isolate 212232, 18 h
[7] = test system: Klebsiella pneumoniae; experiment: Antibacterial activity against KPC-2 producing Klebsiella pneumoniae isolate 212229 after 18 hrs by CLSI broth microdilution method; conditions: isolate 212229, 18 h
[8] = test system: Pseudomonas aeruginosa; experiment: Antibacterial activity against IMP-4 producing Pseudomonas aeruginosa isolate 209471 after 18 hrs by CLSI broth microdilution method; conditions: isolate 209471, 18 h
[9] = test system: Pseudomonas aeruginosa; experiment: Antibacterial activity against IMP-4 producing Pseudomonas aeruginosa isolate 208247 after 18 hrs by CLSI broth microdilution method; conditions: isolate 208247, 18 h
[10] = test system: Escherichia coli; experiment: Selectivity index, ratio of MIC for against extended-spectrum beta-lactamase producing Escherichia coli isolate 208687 to MIC for extended-spectrum beta-lactamase producing Escherichia coli isolate 208687 in presence of BPL
[11] = test system: Escherichia coli; experiment: Antibacterial activity against extended-spectrum beta-lactamase producing Escherichia coli isolate 208687 after 18 hrs in presence of BPL by CLSI broth microdilution method; conditions: isolate 208687, 18 h
Outline: (§1)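 CLSI broth microdilution against clinical isolates (ESBL E. coli, KPC-2 MDR K. pneumoniae, IMP-4 MDR P. aeruginosa; five per species). Iron limitation: Mueller-Hinton broth supplemented with 16 mg/liter 2,2'-bipyridyl to complex iron and induce iron uptake systems. Read-out: MIC.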

[12] = test system: Escherichia coli; experiment: Antibacterial activity against Escherichia coli isolate 210737 after 18 hrs in presence of BPL by CLSI broth microdilution method; conditions: isolate 210737, 18 h; outline: as §1
[13] = test system: Escherichia coli; experiment: Selectivity index, ratio of MIC for against Escherichia coli isolate 210737 to MIC for Escherichia coli isolate 210737 in presence of BPL
[14] = test system: Escherichia coli; experiment: Antibacterial activity against extended-spectrum beta-lactamase producing Escherichia coli isolate 212648 after 18 hrs in presence of BPL by CLSI broth microdilution method; conditions: isolate 212648, 18 h; outline: as §1
[15] = test system: Escherichia coli; experiment: Selectivity index, ratio of MIC for against extended-spectrum beta-lactamase producing Escherichia coli isolate 212648 to MIC for extended-spectrum beta-lactamase producing Escherichia coli isolate 212648 in presence of BPL
[16] = test system: Escherichia coli; experiment: Antibacterial activity against extended-spectrum beta-lactamase producing Escherichia coli isolate 209285 after 18 hrs in presence of BPL by CLSI broth microdilution method; conditions: isolate 209285, 18 h; outline: as §1
[17] = test system: Escherichia coli; experiment: Selectivity index, ratio of MIC for against extended-spectrum beta-lactamase producing Escherichia coli isolate 209285 to MIC for extended-spectrum beta-lactamase producing Escherichia coli isolate 209285 in presence of BPL
[18] = test system: Escherichia coli; experiment: Antibacterial activity against extended-spectrum beta-lactamase producing Escherichia coli isolate 106342 after 18 hrs in presence of BPL by CLSI broth microdilution method; conditions: isolate 106342, 18 h; outline: as §1
[19] = test system: Escherichia coli; experiment: Selectivity index, ratio of MIC for against extended-spectrum beta-lactamase producing Escherichia coli isolate 106342 to MIC for extended-spectrum beta-lactamase producing Escherichia coli isolate 106342 in presence of BPL
[20] = test system: Klebsiella pneumoniae; experiment: Antibacterial activity against KPC-2 producing Klebsiella pneumoniae isolate 212423 after 18 hrs by CLSI broth microdilution method; conditions: isolate 212423, 18 h
[21] = test system: Klebsiella pneumoniae; experiment: Antibacterial activity against KPC-2 producing Klebsiella pneumoniae isolate 212423 after 18 hrs in presence of BPL by CLSI broth microdilution method; conditions: isolate 212423, 18 h; outline: as §1
[22] = test system: Klebsiella pneumoniae; experiment: Selectivity index, ratio of MIC for against KPC-2 producing Klebsiella pneumoniae isolate 212423 to MIC for against KPC-2 producing Klebsiella pneumoniae isolate 212423 in presence of BPL
[23] = test system: Klebsiella pneumoniae; experiment: Antibacterial activity against KPC-2 producing Klebsiella pneumoniae isolate 209632 after 18 hrs by CLSI broth microdilution method; conditions: isolate 209632, 18 h
[24] = test system: Klebsiella pneumoniae; experiment: Antibacterial activity against KPC-2 producing Klebsiella pneumoniae isolate 209632 after 18 hrs in presence of BPL by CLSI broth microdilution method; conditions: isolate 209632, 18 h; outline: as §1
[25] = test system: Klebsiella pneumoniae; experiment: Selectivity index, ratio of MIC for against KPC-2 producing Klebsiella pneumoniae isolate 209632 to MIC for against KPC-2 producing Klebsiella pneumoniae isolate 209632 in presence of BPL
[26] = test system: Klebsiella pneumoniae; experiment: Antibacterial activity against KPC-2 producing Klebsiella pneumoniae isolate 209735 after 18 hrs by CLSI broth microdilution method; conditions: isolate 209735, 18 h
[27] = test system: Klebsiella pneumoniae; experiment: Antibacterial activity against KPC-2 producing Klebsiella pneumoniae isolate 209735 after 18 hrs in presence of BPL by CLSI broth microdilution method; conditions: isolate 209735, 18 h; outline: as §1
[28] = test system: Klebsiella pneumoniae; experiment: Selectivity index, ratio of MIC for against KPC-2 producing Klebsiella pneumoniae isolate 209735 to MIC for against KPC-2 producing Klebsiella pneumoniae isolate 209735 in presence of BPL
[29] = test system: Klebsiella pneumoniae; experiment: Antibacterial activity against KPC-2 producing Klebsiella pneumoniae isolate 212232 after 18 hrs in presence of BPL by CLSI broth microdilution method; conditions: isolate 212232, 18 h; outline: as §1
[30] = test system: Klebsiella pneumoniae; experiment: Selectivity index, ratio of MIC for against KPC-2 producing Klebsiella pneumoniae isolate 212232 to MIC for against KPC-2 producing Klebsiella pneumoniae isolate 212232 in presence of BPL
[31] = test system: Klebsiella pneumoniae; experiment: Antibacterial activity against KPC-2 producing Klebsiella pneumoniae isolate 212229 after 18 hrs in presence of BPL by CLSI broth microdilution method; conditions: isolate 212229, 18 h; outline: as §1
[32] = test system: Klebsiella pneumoniae; experiment: Selectivity index, ratio of MIC for against KPC-2 producing Klebsiella pneumoniae isolate 212229 to MIC for against KPC-2 producing Klebsiella pneumoniae isolate 212229 in presence of BPL
[33] = test system: Pseudomonas aeruginosa; experiment: Antibacterial activity against IMP-4 producing Pseudomonas aeruginosa isolate 212886 after 18 hrs by CLSI broth microdilution method; conditions: isolate 212886, 18 h
[34] = test system: Pseudomonas aeruginosa; experiment: Antibacterial activity against IMP-4 producing Pseudomonas aeruginosa isolate 212886 after 18 hrs in presence of BPL by CLSI broth microdilution method; conditions: isolate 212886, 18 h; outline: as §1
[35] = test system: Pseudomonas aeruginosa; experiment: Antibacterial activity against IMP-4 producing Pseudomonas aeruginosa isolate 209471 after 18 hrs in presence of BPL by CLSI broth microdilution method; conditions: isolate 209471, 18 h; outline: as §1
[36] = test system: Pseudomonas aeruginosa; experiment: Antibacterial activity against IMP-4 producing Pseudomonas aeruginosa isolate 208247 after 18 hrs in presence of BPL by CLSI broth microdilution method; conditions: isolate 208247, 18 h; outline: as §1
[37] = test system: Pseudomonas aeruginosa; experiment: Selectivity index, ratio of MIC for against IMP-4 producing Pseudomonas aeruginosa isolate 208247 to MIC for against IMP-4 producing Pseudomonas aeruginosa isolate 208247 in presence of BPL
[38] = test system: Pseudomonas aeruginosa; experiment: Antibacterial activity against IMP-4 producing Pseudomonas aeruginosa isolate 209321 after 18 hrs by CLSI broth microdilution method; conditions: isolate 209321, 18 h
[39] = test system: Pseudomonas aeruginosa; experiment: Antibacterial activity against IMP-4 producing Pseudomonas aeruginosa isolate 209321 after 18 hrs in presence of BPL by CLSI broth microdilution method; conditions: isolate 209321, 18 h; outline: as §1
[40] = test system: Pseudomonas aeruginosa; experiment: Antibacterial activity against IMP-4 producing Pseudomonas aeruginosa isolate 207272 after 18 hrs by CLSI broth microdilution method; conditions: isolate 207272, 18 h
[41] = test system: Pseudomonas aeruginosa; experiment: Antibacterial activity against IMP-4 producing Pseudomonas aeruginosa isolate 207272 after 18 hrs in presence of BPL by CLSI broth microdilution method; conditions: isolate 207272, 18 h; outline: as §1
[42] = test system: Pseudomonas aeruginosa; experiment: Selectivity index, ratio of MIC for against IMP-4 producing Pseudomonas aeruginosa isolate 207272 to MIC for against IMP-4 producing Pseudomonas aeruginosa isolate 207272 in presence of BPL

Compound: C[C@@H](O)[C@H]1C(=O)N2C(C(=O)O)=C(S[C@@H]3CN[C@H](C(=O)N(C)C)C3)[C@H](C)[C@H]12 [MEROPENEM]
MIC [1]: 8 µg/mL (≈ 20.9 µM)
MIC [2]: 0.125 µg/mL (≈ 0.326 µM)
MIC [3]: 0.125 µg/mL (≈ 0.326 µM)
MIC [4]: 1 µg/mL (≈ 2.61 µM)
MIC [5]: 8 µg/mL (≈ 20.9 µM)
MIC [6]: > 64 µg/mL
MIC [7]: > 64 µg/mL
MIC [8]: 32 µg/mL (≈ 83.4 µM)
MIC [9]: 32 µg/mL (≈ 83.4 µM)

MIC [1]: 1 µg/mL (≈ 1.52 µM)
MIC [2]: 0.5 µg/mL (≈ 0.758 µM)
MIC [3]: 2 µg/mL (≈ 3.03 µM)
MIC [11]: 0.25 µg/mL
MIC [12]: 0.25 µg/mL
MIC [14]: 1 µg/mL
MIC [4]: 2 µg/mL (≈ 3.03 µM)
MIC [16]: 1 µg/mL
MIC [5]: 2 µg/mL (≈ 3.03 µM)
MIC [18]: 2 µg/mL
MIC [20]: 2 µg/mL (≈ 3.03 µM)
MIC [21]: 1 µg/mL
MIC [23]: 1 µg/mL (≈ 1.52 µM)
MIC [24]: 0.5 µg/mL
MIC [26]: 2 µg/mL (≈ 3.03 µM)
MIC [27]: 2 µg/mL
MIC [6]: 2 µg/mL (≈ 3.03 µM)
MIC [29]: 1 µg/mL
MIC [7]: 1 µg/mL (≈ 1.52 µM)
MIC [31]: 0.5 µg/mL
MIC [33]: > 64 µg/mL
MIC [34]: > 64 µg/mL
MIC [8]: > 64 µg/mL
MIC [35]: > 64 µg/mL
MIC [9]: 64 µg/mL (≈ 97 µM)
MIC [36]: 64 µg/mL
MIC [38]: > 64 µg/mL
MIC [39]: > 64 µg/mL
MIC [40]: 64 µg/mL (≈ 97 µM)
MIC [41]: 64 µg/mL
Compound: Cc1csc(SC[C@@H]2[C@H](NC(=O)/C(=N\OC(c3cc(=O)c(O)cn3O)C(C)C)c3csc(N)n3)C(=O)N2S(=O)(=O)O)n1 (stereo partly specified)
Selectivity Index [10]: 8
Selectivity Index [13]: 2
Selectivity Index [15]: 1
Selectivity Index [17]: 2
Selectivity Index [19]: 1
Selectivity Index [22]: 2
Selectivity Index [25]: 2
Selectivity Index [28]: 1
Selectivity Index [30]: 2
Selectivity Index [32]: 2
Selectivity Index [37]: 1
Selectivity Index [42]: 1

MIC [1]: 8 µg/mL (≈ 13.6 µM)
MIC [2]: 1 µg/mL (≈ 1.7 µM)
MIC [3]: 4 µg/mL (≈ 6.82 µM)
MIC [11]: 1 µg/mL
MIC [12]: 1 µg/mL
MIC [14]: 2 µg/mL
MIC [4]: 16 µg/mL (≈ 27.3 µM)
MIC [16]: 8 µg/mL
MIC [5]: 8 µg/mL (≈ 13.6 µM)
MIC [18]: 4 µg/mL
MIC [20]: 4 µg/mL (≈ 6.82 µM)
MIC [21]: 2 µg/mL
MIC [23]: 4 µg/mL (≈ 6.82 µM)
MIC [24]: 1 µg/mL
MIC [26]: 4 µg/mL (≈ 6.82 µM)
MIC [27]: 1 µg/mL
MIC [6]: 2 µg/mL (≈ 3.41 µM)
MIC [29]: 0.06 µg/mL
MIC [7]: 8 µg/mL (≈ 13.6 µM)
MIC [31]: 1 µg/mL
MIC [33]: > 64 µg/mL
MIC [34]: > 64 µg/mL
MIC [8]: > 64 µg/mL
MIC [35]: > 64 µg/mL
MIC [9]: > 64 µg/mL
MIC [36]: 64 µg/mL
MIC [38]: > 64 µg/mL
MIC [39]: > 64 µg/mL
MIC [40]: > 64 µg/mL
MIC [41]: 64 µg/mL
Compound: CC(C)C(O/N=C(\C(=O)NC1C(=O)N(S(=O)(=O)O)C12CCOCC2)c1csc(N)n1)c1cc(=O)c(O)cn1O (stereo unspecified)
Selectivity Index [10]: 4
Selectivity Index [13]: 1
Selectivity Index [15]: 4
Selectivity Index [17]: 2
Selectivity Index [19]: 2
Selectivity Index [22]: 2
Selectivity Index [25]: 4
Selectivity Index [28]: 4
Selectivity Index [30]: 32
Selectivity Index [32]: 8
